Measured values pooled from the literature.
Target: Cholinesterase (BCHE, Homo sapiens, UniProt P06276)
Effect on: enzyme activity
Action: inhibitor

The IC50 of `C#CCN(C)CCCCCCOCc1ccc(CN(C)c2c3c(nc4ccccc24)CCCC3)cc1` is reported as 0.43 µM (Ellman).
`COc1ccc(S(=O)(=O)Oc2ccc(C=NNC(=O)c3ccc(F)cc3)cc2)cc1` has an IC50 of 0.0836 µM (Ellman).
`O=[N+]([O-])c1c[nH]c(-c2n[nH]c(=S)n2/N=C/c2ccc(F)cc2O)c1` has an IC50 of 7.8 µM (Ellman).
`C#CCN(C)CCOc1cccc(CN(C)c2c3c(nc4ccccc24)CCCC3)c1` has an IC50 of 2 µM (Ellman).
For `O=[N+]([O-])c1c[nH]c(-c2n[nH]c(=S)n2/N=C/c2ccc(F)c([N+](=O)[O-])c2)c1`, the IC50 was 16.1 µM (Ellman).
`C#CCN(C)CCCCCOCc1ccc(CN(C)c2c3c(nc4ccc(C)cc24)CCCC3)cc1` has an IC50 of 1.12 µM (Ellman).
For `COc1ccc(S(=O)(=O)Oc2cc(OC)ccc2C=NNC(=O)c2ccc(F)cc2)cc1`, the IC50 was 0.113 µM (Ellman).
`O=[N+]([O-])c1c[nH]c(-c2n[nH]c(=S)n2/N=C/c2c(O)cc(O)cc2O)c1` has an IC50 of 6.8 µM (Ellman).
`COc1ccc(S(=O)(=O)Oc2ccc(C=NNC(=O)c3ccc(F)cc3)cc2OC)cc1` has an IC50 of 0.0764 µM (Ellman).
The IC50 of `Cn1cc(-c2cc(C(=O)NN=Cc3ccccc3)no2)c2ccccc21` is reported as greater than 100 µM.
The IC50 of `COc1ccc(S(=O)(=O)Oc2ccccc2C=NNC(=O)c2ccc(F)cc2)cc1` is reported as 0.114 µM (Ellman).
`Cn1cc(-c2cc(C(=O)NN=Cc3cccc(Br)c3)no2)c2ccccc21` has an IC50 of greater than 100 µM.
The IC50 of `O=[N+]([O-])c1c[nH]c(-c2n[nH]c(=S)n2/N=C/c2cc(Cl)cc(Cl)c2)c1` is reported as 14.3 µM (Ellman).
`C#CCN(C)CCCCCOc1cccc(CN(C)c2c3c(nc4ccccc24)CCCC3)c1` gave an IC50 of 0.33 µM (Ellman).
`Cn1cc(-c2cc(C(=O)NN=Cc3ccccc3Cl)no2)c2ccccc21` has an IC50 of greater than 100 µM.
For `C#CCN(C)CCCCCCOc1cccc(CN(C)c2c3c(nc4ccccc24)CCCC3)c1`, the IC50 was 0.32 µM (Ellman).
With `O=[N+]([O-])c1c[nH]c(-c2n[nH]c(=S)n2/N=C/c2ccc(Br)c(Cl)c2)c1` the IC50 was 23.1 µM (Ellman).
The IC50 of `COc1cccc(C=NNC(=O)c2cc(-c3cn(C)c4ccccc34)on2)c1OC` is reported as greater than 100 µM.
With `O=[N+]([O-])c1c[nH]c(-c2n[nH]c(=S)n2/N=C/c2ccc(F)c(O)c2)c1` the IC50 was 9.7 µM (Ellman).
`COc1ccc(OC)c(C=NNC(=O)c2cc(-c3cn(C)c4ccccc34)on2)c1` has an IC50 of greater than 100 µM.
`C#CCN(C)CCCOc1cccc(CN(C)c2c3c(nc4ccccc24)CCCC3)c1` gave an IC50 of 0.41 µM (Ellman).
With `COc1cccc(C=NNC(=O)c2cc(-c3cn(C)c4ccccc34)on2)c1` the IC50 was greater than 100 µM.
`O=[N+]([O-])c1c[nH]c(-c2n[nH]c(=S)n2/N=C/c2ccc(Cl)cc2[N+](=O)[O-])c1` gave an IC50 of 16.4 µM (Ellman).
